Measurements pooled from the literature.
GLP2R: Glucagon-like peptide 2 receptor (GLP2R, Homo sapiens, UniProt O95838)
Tspo: Translocator protein (Tspo, Rattus norvegicus, UniProt P16257)
Melanocortin receptor 4: Melanocortin receptor 4 (Mus musculus, UniProt P56450)

CC[C@H](C)[C@H](NC(=O)[C@H](CC(=O)O)NC(=O)[C@H](CO)NC(=O)[C@@H](NC(=O)[C@H](Cc1ccccc1)NC(=O)[C@@H](NC(=O)CNC(=O)[C@H](CC(=O)O)NC(=O)[C@H](C)NC(=O)[C@@H](N)Cc1c[nH]cn1)[C@@H](C)O)[C@@H](C)O)C(=O)N[C@@H](CC(N)=O)C(=O)N[C@@H](CCCCN)C(=O)N[C@H](C(=O)N[C@@H](CC(C)C)C(=O)N[C@@H](CC(=O)O)C(=O)N[C@@H](CC(=O)O)C(=O)N[C@@H](CCSC)C(=O)N[C@@H](C)C(=O)N[C@@H](C)C(=O)N[C@@H](CCCCN)C(=O)N[C@@H](CCC(=O)O)C(=O)N[C@@H](Cc1ccccc1)C(=O)N[C@@H](CC(C)C)C(=O)N[C@@H](CCCCN)C(=O)N[C@@H](Cc1c[nH]c2ccccc12)C(=O)N[C@@H](CC(C)C)C(=O)N[C@H](C(=O)N[C@@H](CC(N)=O)C(=O)N[C@H](C(=O)N[C@@H](CCCCN)C(=O)N[C@H](C(=O)N[C@H](C(=O)N[C@@H](CCC(N)=O)C(=O)O)[C@@H](C)O)C(C)C)[C@@H](C)O)[C@@H](C)CC)[C@@H](C)CC  EC50 (GLP2R; reporter gene, agonist, luciferase): 0.033 µM
CNc1nc(C#Cc2ccc(Cl)s2)nc2c1ncn2[C@H]1[C@H](O)[C@H](O)[C@]2(C(=O)OCCc3ccccc3)C[C@H]12  Ki (Tspo; ligand displacement, radioligand): > 10 µM
N#Cc1ccc(COc2cccc(C3CCN(Cc4nc5ccc(C(=O)O)cc5n4C[C@@H]4CCO4)CC3)n2)c(F)c1  EC50 (GLP2R; cAMP, agonist): > 20 µM
O[C@@H]1[C@H](O)[C@@H]2C[C@@H]2[C@H]1n1cnc2c(NCCc3ccccc3)nc(C#Cc3ccccc3)nc21  Ki (Tspo; ligand displacement, radioligand): > 10 µM
O=C(OC[C@H]1OC[C@H](OC(=O)c2cc(O)c(O)c(O)c2)[C@@H](O)[C@@H]1O)c1cc(O)c(O)c(O)c1  Kd (Replicase polyprotein 1ab, main protease (rep, Severe acute respiratory syndrome coronavirus 2, UniProt P0DTD1); binding, SPR): 1.18 µM
CSCC[C@H](NC(=O)[C@@H](NC(=O)[C@@H](N)Cc1ccc(O)cc1)C(C)C)C(=O)NCC(=O)O  EC50 (Melanocortin receptor 4; reporter gene, agonist): > 100 µM
Cc1cc2nc3c(=O)[nH]c(=O)nc-3n(C[C@H](O)[C@H](O)[C@H](O)COP(=O)(O)OP(=O)(O)OC[C@H]3O[C@@H](n4cnc5c(N)ncnc54)[C@H](O)[C@@H]3O)c2cc1C  Kd (Dihydrolipoyl dehydrogenase, mitochondrial (DLD, Homo sapiens, UniProt P09622); binding; lysate): 0.641 µM
CCOC(=O)[C@@]12C[C@@H]1[C@@H](n1ccc3c(NC)nc(I)nc31)[C@H](O)[C@@H]2O  Ki (Tspo; ligand displacement, radioligand): > 10 µM
N=C(N)NCCC[C@H](NC(=O)[C@H](CC(=O)O)NC(=O)[C@H](Cc1c[nH]c2ccccc12)NC(=O)[C@@H](N)CCCNC(=N)N)C(=O)N[C@@H](Cc1ccccc1)C(=O)NCC(=O)O  EC50 (Melanocortin receptor 4; reporter gene, agonist): > 100 µM
CNc1nc(C#Cc2ccccc2)nc2c1ncn2[C@H]1[C@H](O)[C@H](O)[C@@H]2C[C@@H]21  Ki (Tspo; ligand displacement, radioligand): > 10 µM
Cc1nc2ccc(NC(=O)CCNC(=O)CCCc3ccc(CC(C(=O)O)C(=O)O)cc3)cc2s1  Kd (L-lactate dehydrogenase A chain (LDHA, Homo sapiens, UniProt P00338); binding, SPR): 0.058 µM
N=C(N)NCCC[C@H](NC(=O)[C@@H](N)CC(=O)O)C(=O)N[C@@H](Cc1ccccc1)C(=O)NCC(=O)O  EC50 (Melanocortin receptor 4; reporter gene, agonist): > 100 µM
CC[C@H](C)[C@H](NC(=O)[C@H](Cc1ccccc1)NC(=O)[C@H](CCC(=O)O)NC(=O)[C@H](CCCCN)NC(=O)[C@H](C)NC(=O)[C@H](C)NC(=O)[C@H](CCC(N)=O)NC(=O)CNC(=O)[C@H](CCC(=O)O)NC(=O)[C@H](CC(C)C)NC(=O)[C@H](Cc1ccc(O)cc1)NC(=O)[C@H](CO)NC(=O)[C@H](CO)NC(=O)[C@@H](NC(=O)[C@H](CC(=O)O)NC(=O)[C@H](CO)NC(=O)[C@@H](NC(=O)[C@H](Cc1ccccc1)NC(=O)[C@@H](NC(=O)CNC(=O)[C@H](CCC(=O)O)NC(=O)[C@H](C)NC(=O)[C@@H](N)Cc1c[nH]cn1)[C@@H](C)O)[C@@H](C)O)C(C)C)C(=O)N[C@@H](C)C(=O)N[C@@H](Cc1c[nH]c2ccccc12)C(=O)N[C@@H](CC(C)C)C(=O)N[C@H](C(=O)N[C@@H](CCCCN)C(=O)NCC(=O)N[C@@H](CCCN=C(N)N)C(=O)NCC(=O)O)C(C)C  EC50 (GLP2R; reporter gene, agonist, luciferase): > 1 µM
CSCC[C@H](NC(=O)[C@@H](NC(=O)[C@@H](N)Cc1ccc(O)cc1)C(C)C)C(=O)NCC(=O)N[C@@H](Cc1c[nH]cn1)C(=O)N[C@@H](Cc1ccccc1)C(=O)O  EC50 (Melanocortin receptor 4; reporter gene, agonist): > 100 µM
CNc1nc(C#Cc2ccc(Cl)s2)nc2c1ncn2[C@H]1[C@H](O)[C@H](O)[C@]2(C(=O)O)C[C@H]12  Ki (Tspo; ligand displacement, radioligand): > 10 µM
